Reference: PubChem BioAssay AID463079 (The Scripps Research Institute Molecular Screening Center, 2010)
Among all 330,000 compounds or so, about 2,000 (0.61%) were called active. Only a selection was taken, and actives are over-represented in it overall. A number with no mark means an inactive call.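 How the source made its calls: active means inhibition above that plate's mean sample inhibition plus 3 SD (cut at about 26% in these data); inactive means the rest.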

Assay: nonselective Gq signaling inhibition in CHO cells – cell-based, fluorescence, Fluo-8 calcium dye, counter-screen for OX1R antagonist project, primary screen (AID 463079);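 further: 0% = ATP-challenged DMSO wells and 100% = DMSO wells without ATP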
Details: parental CHO-K1, ATP-induced calcium, Fluo-8 fluorescence; at 5.6 µM; hits give high values
Outline: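 Test system: untransfected parental CHO cell line; also added: ATP stimulus; dosing: 5.6 µM, single dose; signal: calcium-sensitive Fluo-8 fluorescence; measure: percent inhibition of ATP-evoked calcium rise, normalized to controls; benchmarks: low control ATP plus DMSO, high control DMSO only; replication: one well per compound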

| SMILES | inhibition |
| --- | --- |
| Cc1occc(=O)c1OCc1ccc(F)cc1 | -7.75% |
| COc1cccc(-c2coc3cc4oc(=O)c(CC(=O)O)c(C)c4cc23)c1 | 1.98% |
| CC(C)(C)CN1C(=O)C(=O)NC[C@H]1Cc1cccc2ccccc12 | -9.71% |
| CN(Cc1cccnc1)C(=O)c1cc(COc2ccc3ncccc3c2)on1 | 41.8% (active) |
| CCOC(=O)N1CCC(=NNC(N)=O)CC1 | -14.6% |
| CN(C)C(=O)CCc1ccc2c3c([nH]c2c1)[C@]1(C)[C@@H](C(=O)N2CCOCC2)C[C@H](CC(=O)NCCc2ccccn2)C(=O)N1CC3 | 1.44% |
| CCCC(C)C(=O)OCC(=O)Nc1c(Br)cc(C)cc1Br (stereo not given) | -8.47% |
| C[C@H](NC(=O)OC(C)(C)C)c1nnc(SCC(=O)Nc2ccc(Br)cc2)o1 | -14.8% |
| CC#CC[N+](C)(C)CCCCCC | -6.39% |
| Cc1ccc(C)c(S(=O)(=O)Nc2cccc(-n3cnnn3)c2)c1 | -1.77% |
| O=C(Nc1ccc2ccccc2c1)Nc1ccc2snnc2c1 | 55.2% (active) |
| CSc1ccc(S(=O)(=O)NCC(=O)OCC(=O)NC2(C#N)CCCCC2)cc1[N+](=O)[O-] | -8.63% |
| Cc1ccc(S(=O)(=O)Nc2nc(C)cc(-n3nc(C)cc3C)n2)cc1 | 2.29% |
| Cc1nc(CNS(=O)(=O)c2cc([N+](=O)[O-])ccc2C)cs1 | -14.4% |
| Cc1ccc(S(=O)(=O)NC(C(=O)N2CCOCCOCCOCCOCC2)c2ccccc2)cc1 (stereo not given) | -9.77% |
| CCCc1nnc(SCC(=O)Nc2ccc(C(=O)OCC)cc2)o1 | -6.7% |
| CCN(CC)S(=O)(=O)c1ccc(N(C)CCc2ccc(OC)c(OC)c2)nc1 | -13.7% |
| CC(c1ccccn1)N(C)C(=O)c1ccc2nc(Cc3cccc(Cl)c3)oc2c1 (stereo not given) | -18.4% |
| Cc1cc(Br)ccc1NC(=O)c1cnc(N2CCN(c3ccccn3)CC2)c2ccccc12 | -29.1% |
| CC(=O)NC(CC(=O)O)c1ccc(F)cc1 (stereo not given) | 14.5% |
| CCOC(=O)C1=C(c2ccccc2)N=C2SCC(=O)N2C1c1ccc(O)c(OC)c1 (stereo not given) | -27.1% |
| CCOC(=O)c1c(C)[nH]c(C(=O)COc2ccc3c(c2)OCO3)c1C | 39.2% (active) |
| CCC(=O)Nc1ccc(-c2ccc(N3CCCCC3)nn2)cc1 | -16% |

| SMILES | inhibition |
| --- | --- |
| Cc1cc(OCCCCOc2ccc(C#N)cc2)ccc1[N+](=O)[O-] | 44.9% (active) |
| COc1ccc(CNc2ncnc3ccccc23)cc1 | 30% (active) |
| COc1ccc(C(=O)NC2CC(C)(C)Cc3c2cnn3-c2ccccc2C)o1 (stereo not given) | -22.6% |
| Cc1ccc(S(=O)(=O)N2[C@@H](c3cccc(Cl)c3)C(C(=O)O)=CC[C@H]2c2ccc(Cl)c(Cl)c2)cc1 | 36.9% (active) |
| CC1CCCCN1CCCNC(=O)Cn1ncc2c([nH]c3ccccc32)c1=O (stereo not given) | -10.7% |
| CCN1/C(=C/c2ccc3ccc(C)cc3[n+]2CC)Sc2ccccc21 | 80.2% (active) |
| C/C(=N\NC(=O)c1ccc(CSc2nc(C)cc(C)n2)cc1)C1CCCCC1 | -15.5% |
| Cc1cccc(-c2nc3c(c(SCC(=O)N4CCOCC4)n2)CCCC3)c1 | -8.39% |
| CCN(CC)S(=O)(=O)c1ccc(N(C)Cc2ccc(C(F)(F)F)cc2)nc1 | 43.6% (active) |
| NNC(=O)CNC(c1ccccc1)c1cc(Cl)ccc1NC(=O)c1ccccc1 (stereo not given) | -31.4% |
| COc1ccc(C(=O)COC(=O)c2c(C)noc2C)cc1Cl | -10.6% |
| COc1cc(OC)cc(-c2cc3ccc(F)cc3cn2)c1 | -22.7% |
| Cc1ccc(-c2nc(COC(=O)c3c(C)noc3C)cs2)cc1 | 44.1% (active) |
| Cc1ccc(S(=O)(=O)N2CCN(C(=O)COC(=O)c3c(C)noc3C)CC2)c(C)c1 | -5.91% |
| CC[C@]12c3[nH]c4ccc(Cl)cc4c3CCN1C(=O)[C@@H](CC(=O)NCCCOC)C[C@@H]2C(=O)N1CCN(C(=O)C2CC2)CC1 | -12.5% |
| CCOC(=O)COn1c(=O)c(-c2ccc(OCC)cc2)[n+]([O-])c2ccccc21 | -6.3% |
| CCOC(=O)C1CCCN(C(=O)c2cccc(S(=O)(=O)N3CCOCC3)c2)C1 (stereo not given) | -2.51% |
| COc1ccc(-c2noc(CCC(=O)N3CCN(c4cccc(C)c4)CC3)n2)cc1 | -7.6% |
| CCn1c(CSCc2c(Cl)cccc2Cl)n[nH]c1=S | 4.32% |
| Oc1c(Cl)cc(Cl)c(Cl)c1Cc1c(O)c(Cl)cc(Cl)c1Cl | 70.6% (active) |
| COc1cc(OC)c(N2CC(C(=O)Nc3cc(Cl)ccc3N3CCOCC3)CC2=O)cc1Cl (stereo not given) | -16.6% |
| COCCOC(=O)c1[nH]c2c(c1C)C(=O)CC(c1ccc(OC)cc1)C2 (stereo not given) | -15.7% |
| CCN1/C(=C\c2ccc3ccccc3[n+]2CC)Sc2cc(C)ccc21 | 79.6% (active) |

| SMILES | inhibition |
| --- | --- |
| O=[N+]([O-])/C=C/c1ccc2c(ccn2Cc2ccccc2)c1 | 42% (active) |
| Cc1ccc2c(c1)NC(=O)[C@@]1(C)[C@@H](c3ccccc3)[C@H]3COc4ccc(Cl)cc4[C@@H]3N1C2=O | -11.9% |
| CCC(C)(C)NC(=O)C1c2ccccc2Oc2ccccc21 | 41.2% (active) |
| CCOC(=O)C1=CN(Cc2ccc(Br)cc2)S(=O)(=O)N(C)C1C (stereo not given) | -13.1% |
| COc1cccc(CC(=O)OCC(=O)NCc2ccc3c(c2)OCO3)c1 | -4.2% |
| Cc1nc2ccc(NC(=S)N3CCC(C)CC3)cc2nc1C | -10.7% |
| CCOC(=O)[C@H]1[C@H]2COc3ccccc3[C@@H]2N2C(=O)CN(Cc3ccccc3)C(=O)[C@@]12C | -31.8% |
| COc1cc(OC)cc(C(=O)N[C@H](C(=O)OCC(=O)NC(C)c2ccccc2)C(C)C)c1 (stereo not given in full) | 41.6% (active) |
| Oc1oc(-c2ccccc2Br)nc1/C=N/c1ccccn1 | 1.24% |
| CN(C)C=NC(=O)c1cccn1-c1ncc(C(F)(F)F)cc1Cl | 7.02% |
| CN1C(=O)c2cccc3c(N)ccc(c23)C1=O | 49.2% (active) |
| CC(=O)c1c(C)n(-c2ccc(N(C)C)cc2)c2ccc(OCC(N)=O)cc12 | -2.26% |
| O=C(COC(=O)[C@H](Cc1ccccc1)NC(=O)c1cccs1)Nc1cc(F)ccc1F | -7.13% |
| C=CCSc1nsc(NC(=O)Nc2cccc(C(C)=O)c2)n1 | 46.6% (active) |
| C=CCC1(CC=C)CCCN1C(=O)c1cc(COc2ccc(-n3cncn3)cc2)on1 | 66.2% (active) |
| Cn1nccc1CNC(=O)c1ccnn1C | 7.66% |
| CCOC(=O)N1CCN(C(=O)C2CCN(S(=O)(=O)c3cc(Cl)ccc3OCC)CC2)CC1 | -9.79% |
| CCOc1ccc(/C=N/NC(N)=S)cc1 | -2.97% |
| CN(C)S(=O)(=O)c1ccc(NC(=O)N2CCOCC2)cc1 | -16.7% |
| CCOC(=O)Cn1c(=O)oc2cc(S(=O)(=O)N(C)Cc3ccco3)ccc21 | 4.07% |
| COc1cccc(CSc2nc3nc(C)cc(C)n3n2)c1 | 9.68% |
| Cc1cccn2cc(-c3cccc(S(=O)(=O)N4CCCCC4)c3)nc12 | -20.2% |
| Cc1n[nH]c(C)c1S(=O)(=O)N1CCCC(C(=O)NCC2COc3ccccc3O2)C1 (stereo not given) | -6.84% |

| SMILES | inhibition |
| --- | --- |
| CN(C)CCCNC(=S)N1CCN(c2nc(-c3ccccc3)cs2)CC1 | -5.41% |
| CCOC(=O)C(Sc1ncc(C#N)c(N)n1)C(C)C (stereo not given) | -2.34% |
| COc1cc(NC(=O)CSc2nnc3ccc(-c4ccncc4)nn23)cc(OC)c1 | -9.28% |
| COc1ccc(/C=C/C(=O)Nc2c(C)nn(C)c2C)cc1COc1ccc(Br)cc1 | 13.3% |
| O=C(NNC(=O)c1cnccc1C(F)(F)F)c1ccc(Cl)cc1 | -3% |
| Cc1cc(C(=O)O)c(S(C)(=O)=O)s1 | -2.26% |
| COc1cc(NC(=O)CCNC(=O)Cn2ccc3ccccc3c2=O)cc(OC)c1OC | 0.46% |
| CN(C)/C=C(/C(=O)c1ccc(Cl)c(Cl)c1)c1nnnn1-c1ccccc1 | 4.24% |
| COc1ccc(NS(=O)(=O)c2ccc(NC(=O)c3ccc(N(C)S(C)(=O)=O)cc3)cc2)cc1 | 31.2% (active) |
| O=C(Cc1c(F)cccc1Cl)Nc1ncc([N+](=O)[O-])s1 | 3.65% |
| Cc1nc(-c2ccc(Cl)cc2)sc1C(=O)CBr | 16.1% |
| O=Cc1c(Cl)cccc1Cl | -9.8% |
| Cc1cc(Cl)c2oc(C(=O)N(C)C(C)c3ccccn3)c(C)c2c1 (stereo not given) | -25.6% |
| O=C(CNC(=O)C(c1ccccc1)c1ccccc1)N/N=C\c1ccc2c(c1)OCO2 | 2.64% |
| CC(=O)N1CCCc2cc(S(=O)(=O)N3CCCC(C(=O)N4CCN(c5cccc(Cl)c5)CC4)C3)ccc21 (stereo not given) | 66.2% (active) |
| COc1ccc(NC(=O)c2ccccc2[N+](=O)[O-])cc1OC | -4.31% |
| Cc1cc(N=Nc2ccc3ccccc3c2)ccc1O | 14.3% |
| O=c1cnnc(Nc2ccccc2)[nH]1 | -11.1% |
| CCOc1ccc(C(=O)Nc2cccc(-c3ccc4nncn4n3)c2)cc1 | -7.65% |
| COc1cccc(C(=O)OCC(=O)c2[nH]c(C)c(C(C)=O)c2C)c1 | -11.5% |
| CC(C)(C)c1ccc(SCCc2ccncc2)cc1 | 28.1% |
